Test results taken from ChEMBL document CHEMBL3124854, “Synthesis and evaluation of antiproliferative activity of a novel series of hydroxychavicol analogs” (Eur J Med Chem, 2014).
pIC50: −log10 of the molar value.

Assays:
HeLa = test: Cytotoxicity against human HeLa cells assessed as growth inhibition after 48 hrs by MTT assay; format: functional, cell-based
Summary of the method: (§1)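 MTT proliferation assay: 2 × 10³ cells per well seeded, 24 h incubation, then treated with analogs dissolved in DMSO and diluted in medium at […] for 48 h. Medium then replaced with fresh medium carrying MTT (5 mg/mL stock in PBS). IC50 taken as concentration inhibiting proliferation of 50% cells; SD between batches.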

PC-3 = test: Cytotoxicity against human PC3 cells assessed as growth inhibition after 48 hrs by MTT assay; format: functional, cell-based; conditions: PC-3, 48 h; summary of the method: as §1

Q: `C=CCc1ccc(O)c(O)c1` [HYDROXYCHAVICOL] was tested. Which pIC50 (HeLa) did it give?
A: 4.08

Q: What about the pIC50 (PC-3) of the same compound?
A: 4.26

Q: With `COc1cc(CC(COC(C)=O)OC(C)=O)ccc1O` (stereo not given) as the compound, how does the pIC50 (HeLa) read?
A: 4.22

Q: With `CC(=O)OC/C=C/c1ccc(OCc2ccccc2)c(OC(C)=O)c1` as the compound, how does the pIC50 (HeLa) read?
A: 4.38

Q: What about the pIC50 (PC-3) of the same compound?
A: 4.42

Q: `CC(=O)OCCCc1ccc(O)c(O)c1` was tested. Which pIC50 (HeLa) did it give?
A: 4.66

Q: And the pIC50 (PC-3)?
A: 4.08

Q: With `C=CC(O)c1ccc(OCc2ccccc2)c(O)c1` (stereo not given) as the compound, how does the pIC50 (HeLa) read?
A: 4.12

Q: `C=CCOc1ccc(CC(COC(C)=O)OC(C)=O)cc1OC` (stereo not given) was tested. Which pIC50 (HeLa) did it give?
A: 4.02

Q: How did the pIC50 (HeLa) turn out when `CCC(OC(C)=O)c1ccc(O)c(OC(C)=O)c1` (stereo not given) was run?
A: 4.40

Q: What about the pIC50 (PC-3) of the same compound?
A: 4.32

Q: With `CC(=O)OC/C=C/c1ccc(OCc2ccccc2)c(O)c1` as the compound, how does the pIC50 (HeLa) read?
A: 4.89

Q: And the pIC50 (PC-3)?
A: 5.46

Q: Which results are given for `CCC(OC(C)=O)c1ccc(OC(C)=O)c(OC(C)=O)c1` (stereo not given)?
A: pIC50 (HeLa): 4.28; pIC50 (PC-3): 4.38
